Results reported in ChEMBL document CHEMBL4715860 (J Med Chem, 2020).
Values belong to the compound of their own block, whether it stands above or below them. Active and inactive are the calls of the source. The calls are words filed in the database; no cut-off is given here.

Legend:
[1] = AUC (0 to 8 hrs) in C57BL/6J mouse plasma at 10 mg/kg, po administered as single dose by mass spectrometry based UHPLC analysis; type: ADME, organism-based; parameters: time < 8 hr, route oral, dose 10 mg/kg
How it was run: (§1)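 Female C57BL/6J mice, one oral dose of 10 mg/kg in 20% Captisol; plasma and brain levels over time, n = 3 per time point (mean).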

[2] = system: Mus musculus; assay: In vivo inhibition of PI3Kalpha C57BL/6J mouse assessed as increase in plasma insulin concentration at 10 mg/kg, po measured after 8 hrs by ELISA; type: functional, organism-based
[3] = Toxicity in Tsc1-GFAP knockout Balb/c mouse assessed as change in body weight at 10 mg/kg, po; type: organism-based; conditions: in vivo
How it was run: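 Tsc1GFAPCKO mice dosed orally from P21 at 10, 25, 50 mg/kg or 50 mg/kg bid. Body weight tracked during the survival study; mean ± SEM.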

[4] = Clearance in C57BL/6J mouse plasma at 10 mg/kg, po administered as single dose by mass spectrometry based UHPLC analysis; type: ADME, organism-based; how it was run: as §1
[5] = Cmax in C57BL/6J mouse brain at 10 mg/kg, po administered once a day for 4 consecutive days by mass spectrometry based UHPLC analysis; type: ADME, organism-based; parameters: route oral, dose 10 mg/kg, time 4 day
How it was run: (§2)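 Female C57BL/6J mice given 10 mg/kg p.o. in 20% Captisol once daily for 4 consecutive days. Plasma and brain sampled after the final dose on day 4, n = 3 per time point.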

[6] = system: Mus musculus; assay: Protection against Tsc1-GFAP knockout induced mortality in Balb/c mouse assessed as increase in survival rate at 10 mg/kg, po administered as single dose; type: functional, organism-based
[7] = Elimination half life in C57BL/6J mouse plasma at 10 mg/kg, po administered once a day for 4 consecutive days by mass spectrometry based UHPLC analysis; type: ADME, organism-based; conditions: time 4 day, read-out: beta t1/2 (converted); how it was run: as §2
[8] = Tmax in C57BL/6J mouse plasma at 10 mg/kg, po administered as single dose by mass spectrometry based UHPLC analysis; type: ADME, organism-based
How it was run: (§3)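 Female C57BL/6J mice dosed orally at 10 mg/kg in 20% Captisol, either once or once daily for 4 days with sampling after the last dose on day 4. Plasma and brain concentrations followed over time. Tmax taken from at least 3 time points.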

[9] = system: Mus musculus; assay: In vivo inhibition of PI3Kalpha in C57BL/6J mouse assessed as increase in plasma glucose concentration at 10 mg/kg, po measured after 8 hrs by glucoseoxidase-peroxide coupled colorimetric assay; type: functional, organism-based
[10] = Tmax in C57BL/6J mouse plasma at 10 mg/kg, po administered once a day for 4 consecutive days by mass spectrometry based UHPLC analysis; type: ADME, organism-based; conditions: time 4 day; how it was run: as §3
[11] = AUC (0 to 8 hrs) in C57BL/6J mouse plasma at 10 mg/kg, po administered once a day for 4 consecutive days by mass spectrometry based UHPLC analysis; type: ADME, organism-based; parameters: route oral, time 4 day, dose 10 mg/kg; how it was run: as §2
[12] = system: Mus musculus; assay: In vivo inhibition of mTORC1 signalling in C57BL/6J mouse assessed as reduction in RPS6 phosphorylation at S235/236 residue in cortex at 10 mg/kg, po incubated for 30 mins by Western blot analysis; type: functional, organism-based
[13] = Cmax in C57BL/6J mouse brain at 10 mg/kg, po administered as single dose by mass spectrometry based UHPLC analysis; type: ADME, organism-based; parameters: route oral, dose 10 mg/kg; how it was run: as §1
[14] = AUC (0 to 8 hrs) in C57BL/6J mouse brain at 10 mg/kg, po administered once a day for 4 consecutive days by mass spectrometry based UHPLC analysis; type: ADME, organism-based; parameters: route oral, time 4 day, dose 10 mg/kg; how it was run: as §2
[15] = Cmax in C57BL/6J mouse plasma at 10 mg/kg, po administered as single dose by mass spectrometry based UHPLC analysis; type: ADME, organism-based; parameters: route oral, dose 10 mg/kg; how it was run: as §1
[16] = AUC (0 to 8 hrs) in C57BL/6J mouse brain at 10 mg/kg, po administered as single dose by mass spectrometry based UHPLC analysis; type: ADME, organism-based; parameters: time < 8 hr, route oral, dose 10 mg/kg; how it was run: as §1
[17] = Elimination half life in C57BL/6J mouse brain at 10 mg/kg, po administered once a day for 4 consecutive days by mass spectrometry based UHPLC analysis; type: ADME, organism-based; conditions: time 4 day, read-out: beta t1/2 (converted); how it was run: as §2
[18] = Tmax in C57BL/6J mouse brain at 10 mg/kg, po administered as single dose by mass spectrometry based UHPLC analysis; type: ADME, organism-based; how it was run: as §3
[19] = Tmax in C57BL/6J mouse brain at 10 mg/kg, po administered once a day for 4 consecutive days by mass spectrometry based UHPLC analysis; type: ADME, organism-based; conditions: time 4 day; how it was run: as §3
[20] = Clearance in C57BL/6J mouse plasma at 10 mg/kg, po administered once a day for 4 consecutive days by mass spectrometry based UHPLC analysis; type: ADME, organism-based; conditions: time 4 day; how it was run: as §2
[21] = Elimination half life in C57BL/6J mouse plasma at 10 mg/kg, po administered as single dose by mass spectrometry based UHPLC analysis; type: ADME, organism-based; conditions: read-out: beta t1/2 (converted); how it was run: as §1
[22] = Cmax in C57BL/6J mouse plasma at 10 mg/kg, po administered once a day for 4 consecutive days by mass spectrometry based UHPLC analysis; type: ADME, organism-based; parameters: route oral, dose 10 mg/kg, time 4 day; how it was run: as §2
[23] = system: Mus musculus; assay: Protection against Tsc1-GFAP knockout induced mortality in Balb/c mouse assessed as increase in survival rate at 100 mg/kg, po administered as single dose; type: functional, organism-based
[24] = Metabolic stability in Beagle dog hepatocytes assessed as parent compound remaining at 5 uM incubated for 3 hrs by LC-MS analysis; type: ADME, cell-based, Canis lupus familiaris, Hepatocyte; conditions: read-out: Stabilty
How it was run: (§4)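 Cryopreserved primary hepatocytes in suspension (CD-1 mouse, Sprague-Dawley rat, Beagle dog, human). Compound diluted from 10 mM DMSO stock to 5 μM final. Sampled at 0, 15, 60, 90 and 180 min, protein precipitated with ACN plus internal standard, supernatant analysed by LC−MS. Run in duplicate. 7-ethoxycoumarin as positive control. Hepatocyte-free medium incubations as negative control.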

[25] = Toxicity in Tsc1-GFAP knockout Balb/c mouse assessed as survival rate administered orally once a day measured post last dose; conditions: in vivo, po, dose 50-100 mg/kg
How it was run: (§5)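 Tsc1GFAPCKO mice (Tsc1 conditionally inactivated mainly in glia). Oral dosing from P21 at 10, 25, 50 mg/kg qd or 50 mg/kg bid, n = 7–10 per group. Controls were vehicle and a comparator at 10 mg/kg. Body weight tracked. Survival followed from P21 to death or censoring at P90, compared by log-rank test.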

[26] = Toxicity in Tsc1-GFAP knockout Balb/c mouse assessed as change in body weight at 50 to 100 mg/kg, po; type: organism-based; conditions: in vivo, dose 50-100 mg/kg
[27] = Metabolic stability in Sprague-Dawley rat hepatocytes assessed as parent compound remaining at 5 uM incubated for 3 hrs by LC-MS analysis; type: ADME, cell-based, Hepatocyte; conditions: read-out: Stabilty; how it was run: as §4
[28] = Metabolic stability in CD1 mouse hepatocytes assessed as parent compound remaining at 5 uM incubated for 3 hrs by LC-MS analysis; type: ADME, cell-based, Hepatocyte; conditions: read-out: Stabilty; how it was run: as §4
[29] = Toxicity in po dosed Balb/c nude mouse administered once daily for 14 days measured for 7 days starting from post last dose; type: organism-based; conditions: in vivo, time 21 day
How it was run: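 Nontumor-bearing female BALB/c nude mice dosed p.o. once daily for 14 days at 100, 150 or 200 mg/kg (n = 3 each), with vehicle of 20% Captisol in water (n = 1). Body weight change followed, with animals evaluated for 7 days after dosing to set the maximum tolerated dose.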

[30] = system: Mus musculus; assay: Protection against Tsc1-GFAP knockout induced mortality in Balb/c mouse assessed as increase in survival rate administered orally twice a day measured post last dose; type: functional, organism-based; how it was run: as §5
[31] = Metabolic stability in human hepatocytes assessed as parent compound remaining at 5 uM incubated for 3 hrs by LC-MS analysis; type: ADME, cell-based, Hepatocyte; conditions: read-out: Stabilty; how it was run: as §4

AUC(0-t) at 8 h [1]: 33600 ng·h/mL | CL/F [4]: 4.6 mL/min/kg | Cmax [5]: 43 ng/mL | half-life [7]: 5.7 h | Tmax [8]: 0.5 h | Tmax [10]: 2 h | AUC at 96 h [11]: 42300 ng·h/mL | Cmax [13]: 57 ng/mL | AUC at 96 h [14]: 640 ng·h/mL | Cmax [15]: 3460 ng/mL | AUC(0-t) at 8 h [16]: 804 ng·h/mL | half-life [17]: 15.8 h | Tmax [18]: 24 h | Tmax [19]: 4 h | CL/F [20]: 3.75 mL/min/kg | half-life [21]: 6.5 h | Cmax [22]: 3940 ng/mL
SMILES: CO[C@H]1C[C@@H]2CC[C@@H](C)[C@@](O)(O2)C(=O)C(=O)N2CCCC[C@H]2C(=O)O[C@H]([C@H](C)C[C@@H]2CC[C@@H](OCCO)[C@H](OC)C2)CC(=O)[C@H](C)/C=C(\C)[C@@H](O)[C@@H](OC)C(=O)[C@H](C)C[C@H](C)/C=C/C=C/C=C/1C [EVEROLIMUS]
inhibition [2]: inactive | Activity [3]: Non-Toxic | Activity [6]: Active | inhibition [9]: inactive | inhibition [12]: inactive

SMILES: Nc1cc(C(F)F)c(-c2nc(N3C4CCC3COC4)nc(N3C4CCC3COC4)n2)cn1
Activity [23]: Active | remaining at 3 h, 5 µM [24]: > 59.9% | Activity [25]: Dose-dependent effect | Activity [26]: Non-Toxic | remaining at 3 h, 5 µM [27]: > 59.9% | remaining at 3 h, 5 µM [28]: > 59.9% | MTD at 504 h [29]: 150 mg/kg | Activity [30]: Dose-dependent effect | remaining at 3 h, 5 µM [31]: 27.8%
